Assay outcomes (PubChem BioAssay)
Most compounds without a hit are left out; they make up all but 2.3% or so of the library.
TRPC4 PAM: positive allosteric modulators of TRPC4, primary screen, cell-based, mouse TRPC4beta, HEK293 mu-opioid, Fluo-4 calcium; Short transient receptor potential channel 4 (Mus musculus), Q9QUQ5; DAMGO EC20, Fluo-4 Ca2+ flux; active compounds read high; B-score at 10 µM; hit rate 0.42% among 310,000;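 active means B-score of calcium response area above 5 SD of library B-scores, with initial fluorescence ratio within 5 SD of library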
TRPC6 inhibitor: mouse TRPC6 channel inhibitors, primary screen, cell-based, HEK293, membrane potential dye | Short transient receptor potential channel 6 (Mus musculus), Q61143 | ACh-evoked depolarization; active compounds read low | B-score at 10 µM | hit rate 1.1% among 310,000 | AID 2553, 2010;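 active means B-score under library mean minus 3 SD, initial fluorescence not abnormally high, positive integrated signal ratio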;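 further: B-score derived from integrated fluorescence ratio over the kinetic read; more negative B-score means stronger inhibition of depolarization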
Target sequence (Q61143 whole entry, looked up): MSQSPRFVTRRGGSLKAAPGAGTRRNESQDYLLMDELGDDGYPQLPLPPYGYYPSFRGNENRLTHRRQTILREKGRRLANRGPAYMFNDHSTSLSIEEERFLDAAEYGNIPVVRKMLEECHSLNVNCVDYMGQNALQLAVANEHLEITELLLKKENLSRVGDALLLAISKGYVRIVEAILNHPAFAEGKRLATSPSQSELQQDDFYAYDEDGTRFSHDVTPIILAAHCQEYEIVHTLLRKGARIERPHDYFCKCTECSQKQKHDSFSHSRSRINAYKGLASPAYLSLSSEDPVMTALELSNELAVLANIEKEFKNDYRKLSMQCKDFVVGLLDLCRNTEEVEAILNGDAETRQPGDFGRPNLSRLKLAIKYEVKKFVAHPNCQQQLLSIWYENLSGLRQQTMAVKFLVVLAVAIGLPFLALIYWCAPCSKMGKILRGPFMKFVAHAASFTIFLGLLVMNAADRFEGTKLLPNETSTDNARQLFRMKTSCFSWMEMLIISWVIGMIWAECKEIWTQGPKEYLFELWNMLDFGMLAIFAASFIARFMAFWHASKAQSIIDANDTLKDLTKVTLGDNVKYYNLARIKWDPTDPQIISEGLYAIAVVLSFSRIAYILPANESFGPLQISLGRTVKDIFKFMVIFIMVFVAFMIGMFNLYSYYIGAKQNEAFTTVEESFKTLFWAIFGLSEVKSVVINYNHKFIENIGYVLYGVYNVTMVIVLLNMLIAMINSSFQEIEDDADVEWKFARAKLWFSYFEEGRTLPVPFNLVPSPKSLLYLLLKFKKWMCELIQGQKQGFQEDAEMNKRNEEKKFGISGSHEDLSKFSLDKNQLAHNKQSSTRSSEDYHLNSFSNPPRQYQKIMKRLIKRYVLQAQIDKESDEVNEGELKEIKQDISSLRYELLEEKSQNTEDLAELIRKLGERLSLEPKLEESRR
TRPC6 activator: mouse TRPC6 channel activators, primary screen, cell-based, HEK293, membrane potential dye; Short transient receptor potential channel 6 (Mus musculus), Q61143; HEK293-TRPC6 membrane potential dye fluorescence; active compounds read high; B-score at 10 µM; hit rate 0.13% among 310,000; AID 2550, 2010;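 active means B-score of the integrated fluorescence ratio above library mean plus 3 SD, and starting fluorescence ratio within library mean plus 5 SD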;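 further: higher score means more depolarization so channel activation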
TRPC4 agonist: activators of mouse TRPC4 channel, primary screen, Fluo4 calcium, HEK293 TRPC4beta/mu-opioid cells; Short transient receptor potential channel 4 (Mus musculus), Q9QUQ5; Fluo4 calcium fluorescence; active compounds read high; B-score at 10 µM; hit rate 0.49% among 310,000; AID 2237, 2010;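 active means B-score above 5 SD of library B-scores, and initial fluorescence ratio not above library mean plus 5 SD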;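 further: positive B-score marks a calcium rise read as TRPC4 activation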
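Assay system – TRPC4beta and mu-opioid receptor HEK293 stable cells · Measured by – Fluo4 fluorescence, kinetic · Schedule – dye loading 45 min room temperature, 110 s kinetic read · Read-out – B-scored integrated calcium fluorescence ratio · Controls – buffer and maximal DAMGO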
TRPC4 block: inhibitors of mouse TRPC4 channel, primary screen, Fluo4 calcium, HEK293 TRPC4beta/mu-opioid cells; hit rate 0.39% among 300,000; AID 2247, 2010; DAMGO-evoked Fluo4 calcium flux; active compounds read low; B-score at 10 µM;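 active means B-score over 3 SD under the library average, no early fluorescence shift, positive overall ratio signal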
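Assay system – HEK293 line stably carrying TRPC4beta and mu-opioid receptor · Doses – single dose · Detection – Fluo4 calcium-dye fluorescence, kinetic read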
TRPC4 sel inh 2: second selectivity test of TRPC6 inhibitors: effect on mouse TRPC4. inhibition, % at 10 µM. HEK293 TRPC4/MOR, membrane potential dye fluorescence; channel activated by saturating DAMGO dose. AID 2776. shares compounds with TRPC6 inhibitor. hit rate 42% among 920;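 active means compounds whose fluorescence signal differed from control wells by over 3 SD, either direction, in both duplicate plates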
TRPC4 spec: mouse TRPC4 modulation by TRPC6 hits, confirmation, selectivity assay for TRPC6 inhibitor project, cell-based, HEK293 TRPC4/mu-opioid, membrane potential dye; shares compounds with TRPC6 inhibitor; activity change, negative = inhibition, % at 10 µM; membrane potential fluorescence; hit rate 61% among 920;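 active means rise or fall in signal beyond 3 SD of buffer-only wells in both replicate plates, either sign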;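 further: integrated kinetic ratio of fluorescence range over baseline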
HEK293 MPD ctr 2-1: nonspecific membrane potential effects, parental HEK293, confirmation, counter-screen for TRPC6 inhibitor project, cell-based, second counter screen | shares compounds with TRPC6 inhibitor | parental HEK293 membrane potential dye fluorescence; maximal acetylcholine challenge after compound addition | signal change vs control, % at 10 µM | hit rate 31% among 920;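 active means membrane potential signal moving either way by over 3 SD of the maximum-effect control, in both duplicate plates, meaning non-specific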
HEK293 MPD ctr-1: membrane potential modulation in parental HEK293, confirmation, counter-screen for TRPC6 inhibitor project, cell-based | shares compounds with TRPC6 inhibitor | parental HEK293 membrane potential dye fluorescence | membrane potential signal change, % at 10 µM | hit rate 60% among 920 | AID 2780, 2010;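 active means membrane potential signal shifting up or down by more than 3 SD of buffer-only wells, on both duplicate plates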
HEK293 MPD ctr-2: parental HEK293 membrane potential modulation, confirmation, counter-screen for TRPC6 modulator project, cell-based. membrane potential dye fluorescence. membrane potential signal change, % at 10 µM. hit rate 51% among 2,400. shares compounds with TRPC6 inhibitor;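 active means membrane potential signal moves up or down beyond 5 SD from buffer-only wells, on both duplicate plates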
HEK293 MPD ctr 2-2: second check of TRPC6 modulator effects in parental HEK293 cells. AID 488926. membrane potential dye fluorescence; after compound, maximal acetylcholine stimulation. shares compounds with TRPC6 inhibitor. hit rate 14% among 2,400. inhibition, % at 10 µM;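 active means membrane potential signal drops by more than 5 SD from the mean control signal, in both duplicate plates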
TRPC4/MOR mod: TRPC4 modulation by TRPC6 hit compounds, confirmation, selectivity assay for TRPC6 modulator project, cell-based, HEK293 TRPC4/mu-opioid, membrane potential dye, mouse; membrane potential fluorescence; shares compounds with TRPC6 inhibitor; hit rate 69% among 2,400; AID 488927, 2010; percent change from control (negative = decrease, positive = increase), % at 10 µM;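 active means membrane potential signal moved up or down beyond 5 SD of buffer control wells, in both duplicate plates, actives on both sides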
TRPC4 ctr inh 2: second selectivity test of TRPC6 modulators against mouse TRPC4. hit rate 55% among 2,400. inhibition, % at 10 µM. shares compounds with TRPC6 inhibitor. HEK293 TRPC4/mu-opioid, membrane potential dye fluorescence; stimulated with maximal-effect DAMGO;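 active means drop in membrane potential signal beyond 5 SD of the control wells in both duplicate plates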;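 further: TRPC4 counter screen for TRPC6 hits run under conditions tuned for TRPC6 not TRPC4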
TRPC6 inh conf: mouse TRPC6 channel inhibitors, confirmation, HEK293 cells, membrane potential dye, duplicate; shares compounds with TRPC6 inhibitor; ACh-evoked depolarization; inhibition, % at 10 µM; hit rate 43% among 3,300; AID 488960, 2010;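 active means fluorescence ratio falls more than 5 SD below the full-stimulation control mean, in both duplicate runs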;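 further: integrated fluorescence ratio of peak minus minimum over baseline after agonist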
TRPC6 act confirm: mouse TRPC6 channel activators, confirmation, HEK293 cells, membrane potential dye, duplicate | HEK293-TRPC6 membrane potential dye fluorescence, FDSS | hit rate 11% among 2,800 | activation, % at 10 µM | shares compounds with TRPC6 inhibitor;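 active means ratio signal rise beyond 5 SD above unstimulated control wells' mean, seen in both duplicate runs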
Each line names hits and unclear results; the compound was inactive in the other large screens (follow-up assays come after a bar, where shown).

CCn1nc(C)c(CNC(=O)c2cc(COc3ccc(F)cc3Cl)on2)c1C	none
NCCNC[C@@H]1COC2(CCCCCCCCCCC2)O1	TRPC6 inhibitor -6.92 | TRPC4 sel inh 2 33.0% | TRPC4 spec 1.8% | HEK293 MPD ctr 2-1 inactive | HEK293 MPD ctr-1 7.8% | TRPC6 inh conf 61.8% | TRPC6 act confirm inactive
Cc1ccc(SCCNC(=S)Nc2ccccc2)cc1	none
CC(C)c1ccc(CN(C)CC(O)c2ccccc2)cc1 (stereo not given)	none
CC1CCN(C2=C(NS(=O)(=O)c3ccccc3)C(=O)c3ccccc3C2=O)CC1	TRPC6 inhibitor -7.7 | HEK293 MPD ctr-2 inactive | HEK293 MPD ctr 2-2 inactive | TRPC4/MOR mod -27% | TRPC4 ctr inh 2 82% | TRPC6 inh conf inactive | TRPC6 act confirm inactive
Cc1ccccc1Nc1nnc(SCC(=O)NC2CCCc3ccccc32)s1 (stereo not given)	none
CC(NC(=O)Nc1nnc(C(F)(F)F)s1)(C(F)(F)F)C(F)(F)F	TRPC6 inhibitor -7.3 | TRPC4 sel inh 2 57% | TRPC4 spec 51% | HEK293 MPD ctr 2-1 inactive | HEK293 MPD ctr-1 30% | TRPC6 inh conf 87%
O=C(NC1CCCC1)c1cc2cc(Br)ccc2o1	none
O=C(Nc1ccc(O)cc1)/C(=C\C=C\c1ccccc1)NC(=O)c1ccccc1	TRPC6 inhibitor -5.6 | HEK293 MPD ctr-2 inactive | HEK293 MPD ctr 2-2 inactive | TRPC4/MOR mod inactive | TRPC4 ctr inh 2 37% | TRPC6 inh conf inactive | TRPC6 act confirm inactive
CC(C)COc1ccc(C(=O)OC2CC(C)(C)OCC2CN(C)C)cc1 (stereo not given)	TRPC6 activator 14 | HEK293 MPD ctr-2 300% | HEK293 MPD ctr 2-2 inactive | TRPC4/MOR mod 46% | TRPC4 ctr inh 2 42% | TRPC6 inh conf inactive | TRPC6 act confirm 136%
COc1ccc(-n2c(NCCN(C)C)nc3sc4c(c3c2=O)CCCCC4)cc1	TRPC6 inhibitor -7.5 | TRPC4 sel inh 2 inactive | TRPC4 spec inactive | HEK293 MPD ctr 2-1 inactive | HEK293 MPD ctr-1 inactive | TRPC6 inh conf inactive | TRPC6 act confirm inactive
COc1ccc(OC)c2sc(N(CCN(C)C)C(=O)c3cc(Cl)sc3Cl)nc12	TRPC6 inhibitor -5.46, TRPC4 agonist 102 | HEK293 MPD ctr-2 inactive | HEK293 MPD ctr 2-2 inactive | TRPC4/MOR mod -42.5% | TRPC4 ctr inh 2 80.0% | TRPC6 inh conf inactive | TRPC6 act confirm inactive
COc1ccc(C(=O)C2CCCN(Cc3cn(C)nc3-c3ccccc3)C2)cc1F (stereo not given)	none
N=c1oc2ccccc2cc1C(=O)NC1CCCCCC1	none
O=C(/C(N=Nc1cccc([N+](=O)[O-])c1)=C(/O)c1ccc(Br)cc1)C(F)(F)F	TRPC6 inhibitor -8.21 | TRPC4 sel inh 2 75.0% | TRPC4 spec 8.5% | HEK293 MPD ctr 2-1 inactive | HEK293 MPD ctr-1 5.2% | TRPC6 inh conf 80.5% | TRPC6 act confirm inactive
CCN(CC)CCCCN1c2ccccc2Sc2ccccc21	TRPC6 inhibitor -6.5 | HEK293 MPD ctr-2 inactive | HEK293 MPD ctr 2-2 inactive | TRPC4/MOR mod inactive | TRPC4 ctr inh 2 69% | TRPC6 inh conf 48% | TRPC6 act confirm inactive
O=C1C2C3C=CC(C2C(=O)N1C1CCCCC1)C1C2C(=O)N(C4CCCCC4)C(=O)C2C31 (stereo not given)	none
CCC(Cc1ccccc1)NS(=O)(=O)c1ccc2c(c1)NC(=O)CO2 (stereo not given)	none
O=C(OCc1nnc(-c2ccccc2)o1)c1ccc(Cl)cc1	none
CNC(=S)NNC(=O)c1cccn(Cc2ccc(Cl)cc2Cl)c1=O	none
COc1ccc(C(=O)C2CCCN(Cc3c(O)cccc3OC)C2)cc1OC (stereo not given)	none
COc1ccc(N2CCc3c(C)nc4c(OC)cc(OC)cc4c32)cc1	TRPC6 inhibitor -5.7 | HEK293 MPD ctr-2 -173% | HEK293 MPD ctr 2-2 76% | TRPC4/MOR mod -24% | TRPC4 ctr inh 2 56% | TRPC6 inh conf 55% | TRPC6 act confirm inactive
Cc1cc(F)ccc1S(=O)(=O)N1CCCOC1CNC(=O)C(=O)NC1CC1 (stereo not given)	none
Cc1cccc(CSC(Nc2ccc(F)cc2)=C(C#N)C#N)c1	TRPC6 inhibitor -5.22 | HEK293 MPD ctr-2 123.5% | HEK293 MPD ctr 2-2 inactive | TRPC4/MOR mod 20.0% | TRPC4 ctr inh 2 48.5% | TRPC6 inh conf 56.5% | TRPC6 act confirm inactive
Cc1cc(C)n(CCCNCC(O)c2ccccc2)n1 (stereo not given)	none
